Laboratory results from ChEMBL document CHEMBL1833854, “2,5-Disubstituted-1,3,4-oxadiazoles/thiadiazole as surface recognition moiety: design and synthesis of novel hydroxamic acid based histone deacetylase inhibitors” (Bioorg Med Chem Lett, 2011).

Key:
[1] = tested on: HCT-116; assay: Antiproliferative activity against human HCT116 cells by MTT assay; assay type: functional, cell-based
[2] = target: Histone deacetylase 1 (Homo sapiens, UniProt Q13547); assay: Inhibition of HDAC1 by fluorescent activity assay
[3] = Antitumor activity against mouse EAC cells transplanted in Swiss albino mouse assessed as tumor cell inhibition in ascetic fluid at 0.2 mmol/kg, ip administered qd for 7 days measured on 8th day; assay type: functional; details: Ehrlich, 168 h, read-out: GI
Summary of the method: (§1)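 Ehrlich ascites carcinoma cells (9 days old) were taken from a donor mouse into sterile isotonic saline and adjusted to 10 × 10⁶ cells/mL. Mice received 0.1 mL per 10 g ip on day 0. Compound in PBS pH 7.2 (0.1 mL/10 g) was given ip on days 1–7 at 24-h intervals; controls received vehicle only. On day 8, after 6 h fasting, peritoneal cells were counted and ascitic fluid weight was taken from body weight before and after fluid removal.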

[4] = Antitumor activity against mouse EAC cells transplanted in Swiss albino mouse assessed as tumor weight inhibition in ascetic fluid at 0.2 mmol/kg, ip administered qd for 7 days measured on 8th day; assay type: functional; details: Ehrlich, 168 h, read-out: GI; summary of the method: as §1
[5] = Antitumor activity against mouse EAC cells transplanted in Swiss albino mouse assessed as tumor weight inhibition in ascetic fluid at 1 mg/kg, ip administered qd for 7 days measured on 8th day; assay type: functional; details: Ehrlich, 168 h, route intraperitoneal, read-out: GI
Summary of the method: (§2)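 Swiss albino mice were inoculated ip on day 0 with 9-day-old Ehrlich ascites carcinoma cells from a donor mouse (10 × 10⁶ cells/mL in isotonic saline, 0.1 mL per 10 g). Mitomycin-C served as the standard at 1 mg/kg; controls received vehicle only. Mice were sacrificed on day 8 after 6 h without food and water. Peritoneal fluid cells were counted, and ascitic fluid weight came from body weight before and after draining the cavity.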

[6] = Antitumor activity against mouse EAC cells transplanted in Swiss albino mouse assessed as tumor cell inhibition in ascetic fluid at 1 mg/kg, ip administered qd for 7 days measured on 8th day; assay type: functional; details: Ehrlich, 168 h, route intraperitoneal, read-out: GI; summary of the method: as §2

Sequence of Histone deacetylase 1 (Q13547 whole entry): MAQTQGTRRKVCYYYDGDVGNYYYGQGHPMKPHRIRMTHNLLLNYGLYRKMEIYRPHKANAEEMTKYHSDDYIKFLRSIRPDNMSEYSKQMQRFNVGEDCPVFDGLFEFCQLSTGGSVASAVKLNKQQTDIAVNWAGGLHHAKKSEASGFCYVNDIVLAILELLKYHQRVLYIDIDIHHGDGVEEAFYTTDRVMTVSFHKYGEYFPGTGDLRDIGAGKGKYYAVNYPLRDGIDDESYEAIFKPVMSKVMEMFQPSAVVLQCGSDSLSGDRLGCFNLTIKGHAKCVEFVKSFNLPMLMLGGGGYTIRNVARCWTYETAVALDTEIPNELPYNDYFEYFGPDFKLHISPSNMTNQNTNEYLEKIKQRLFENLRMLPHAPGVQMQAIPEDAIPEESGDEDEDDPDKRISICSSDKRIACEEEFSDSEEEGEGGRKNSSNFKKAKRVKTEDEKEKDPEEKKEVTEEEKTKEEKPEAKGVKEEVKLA

Compound | IC50 [1] [µM] | IC50 [2] [µM] | inhibition in vivo at 200 µmol/kg [3] [%] | inhibition in vivo at 200 µmol/kg [4] [%] | inhibition in vivo at 1 mg/kg [5] [%] | inhibition in vivo at 1 mg/kg [6] [%]
CN(C)c1ccc(-c2nnc(Nc3ncc(C(=O)NO)cn3)o2)cc1 | 0.2 | 0.009 | 56.8 | 55.5 | – | –
O=C(NO)c1cnc(Nc2nnc(-c3ccccc3)s2)nc1 | 0.08 | 0.008 | 29.5 | 14.2 | – | –
CO[C@@]12[C@H](COC(N)=O)C3=C(C(=O)C(C)=C(N)C3=O)N1C[C@@H]1N[C@@H]12 [MITOMYCIN] | – | – | – | – | 100 | 100

The remaining compounds from weak to strong by IC50 [1], led by results:

IC50 [1] [µM] | IC50 [2] [µM] | Compound | inhibition in vivo at 200 µmol/kg [3] [%] | inhibition in vivo at 200 µmol/kg [4] [%] | inhibition in vivo at 1 mg/kg [5] [%] | inhibition in vivo at 1 mg/kg [6] [%]
0.2 | 0.011 | CN(C)c1ccc(-c2nnc(Nc3ncc(C(=O)NO)cn3)s2)cc1 | 51.1 | 61.1 | – | –
0.16 | 0.01 | O=C(NO)c1cnc(Nc2nnc(-c3ccc(Cl)cc3)s2)nc1 | 32 | 48.3 | – | –
0.06 | 0.009 | O=C(NO)c1cnc(Nc2nnc(-c3ccc(F)cc3)o2)nc1 | 16.4 | 24.1 | – | –
